Experimental data taken from ChEMBL document CHEMBL4007408, “Identification of Novel Triazole-Based Nicotinamide Phosphoribosyltransferase (NAMPT) Inhibitors Endowed with Antiproliferative and Antiinflammatory Activity” (J Med Chem, 2017).
Active and inactive are the calls of the source. No cut-off for these calls is given here.

Legend:
[1] = tested on: SH-SY5Y; experiment: Cytotoxicity against human SH-SY5Y cells assessed as reduction in cell viability after 56 hrs by MTT assay; assay type: functional, cell-based
[2] = molecular target: Nicotinamide phosphoribosyltransferase (Mus musculus, UniProt Q99KQ4); experiment: Inhibition of recombinant mouse NAMPT expressed in bacterial expression system using nicotinamide as substrate after 1 hr by fluorescence based NMNAT-3 enzyme coupled assay
[3] = tested on: Liver; experiment: Drug metabolism in human liver microsomes assessed as pyridine N-oxidation by measuring 7-(4-(pyridin-3-yl)-1H-1,2,3-triazol-1-yl)heptanoic acid formation after 60 mins in presence of NADPH-regenerating system by LC-UV analysis; assay type: ADME, microsome
Procedure, shortened: (§1)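 Metabolites were characterized by LC-ESI-MSn on supernatants of 60 min, 37 °C incubations. Each used 50 μM substrate with rat or human liver microsomes (1.0 mg/ml protein) in 50 mM Tris-HCl pH 7.4 with 3.3 mM MgCl2, 1% acetonitrile and an NADPH-regenerating system. Reactions were quenched with cold acetonitrile and centrifuged.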

[4] = tested on: Liver; experiment: Drug metabolism in human liver microsomes assessed as pyridine N-oxidation by measuring biphenyl-2-carboxamide formation after 60 mins in presence of NADPH-regenerating system by LC-UV analysis; assay type: ADME, microsome; settings: 1 h; procedure, shortened: as §1
[5] = tested on: Liver; experiment: Drug metabolism in Wistar Han rat liver microsomes assessed as pyridine N-oxidation by measuring 7-(4-(pyridin-3-yl)-1H-1,2,3-triazol-1-yl)heptanoic acid formation after 60 mins in presence of NADPH-regenerating system by LC-UV analysis; assay type: ADME, microsome; procedure, shortened: as §1
[6] = tested on: Liver; experiment: Drug metabolism in Wistar Han rat liver microsomes assessed as pyridine N-oxidation by measuring biphenyl-2-carboxamide formation after 60 mins in presence of NADPH-regenerating system by LC-UV analysis; assay type: ADME, microsome; settings: 1 h; procedure, shortened: as §1
[7] = molecular target: Nicotinamide phosphoribosyltransferase (Homo sapiens, UniProt P43490); experiment: Inhibition of NAMPT in human Jurkat T cells assessed as reduction in NAD levels; assay type: cell-based
[8] = tested on: Liver; experiment: Stability in human liver microsomes after 60 mins by LC-ESI-MS analysis; assay type: ADME, microsome; settings: 1 h
[9] = tested on: Liver; experiment: Stability in Wistar Han rat liver microsomes after 60 mins by LC-ESI-MS analysis; assay type: ADME, microsome; settings: 1 h
[10] = Drug metabolism in Wistar Han rat liver microsomes assessed as mixed function oxidase mediated compound cleavage by measuring compound remaining after 60 mins in presence of NADPH-regenerating system by LC-UV analysis; assay type: ADME; settings: read-out: Stability
Procedure, shortened: (§2)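 Substrate at 50 μM final, with rat or human liver microsomes at 1.0 mg/ml protein, in 50 mM Tris-HCl pH 7.4. Mix held 3.3 mM MgCl2, 1% acetonitrile and an NADPH-regenerating system (1.3 mM β-NADP, 3.3 mM glucose 6-phosphate, 0.4 U/ml G6PDH). Shaken 60 min at 37 °C, stopped with ice-cold acetonitrile. LC-UV gave % residual substrate versus a no-microsome control, mean of two replicates.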

[11] = Drug metabolism in human liver microsomes assessed as mixed function oxidase mediated compound cleavage by measuring compound remaining after 60 mins in presence of NADPH-regenerating system by LC-UV analysis; assay type: ADME; settings: read-out: Stability; procedure, shortened: as §2
[12] = Stability in Wistar Han rat liver microsomes assessed as mixed function oxidase mediated compound cleavage after 60 mins in presence of NADPH-regenerating system by LC-UV analysis; assay type: ADME; settings: 1 h; procedure, shortened: as §2
[13] = tested on: Liver; experiment: Stability in human liver microsomes assessed as mixed function oxidase mediated compound cleavage after 60 mins in presence of NADPH-regenerating system by LC-UV analysis; assay type: ADME, microsome; settings: 1 h; procedure, shortened: as §2
[14] = tested on: Liver; experiment: Drug metabolism in Wistar Han rat liver microsomes assessed as pyridine N-oxidation after 60 mins in presence of NADPH-regenerating system by LC-UV analysis; assay type: ADME, microsome; settings: 1 h; procedure, shortened: as §1
[15] = tested on: Liver; experiment: Drug metabolism in human liver microsomes assessed as pyridine N-oxidation after 60 mins in presence of NADPH-regenerating system by LC-UV analysis; assay type: ADME, microsome; settings: 1 h; procedure, shortened: as §1
[16] = Half life in athymic Nu/Nu Harlan mouse at 10 mg/kg, iv administered as single dose up to 24 hrs by LC-ESI-MS analysis; assay type: ADME, organism-based; settings: in vivo
[17] = AUC in athymic Nu/Nu Harlan mouse at 10 mg/kg, iv administered as single dose up to 24 hrs by LC-ESI-MS analysis; assay type: ADME, organism-based; parameters: time < 24 hr, dose 10 mg/kg, route intravenous; settings: in vivo
[18] = Clearance in athymic Nu/Nu Harlan mouse at 10 mg/kg, iv administered as single dose up to 24 hrs by LC-ESI-MS analysis; assay type: ADME, organism-based; settings: in vivo
[19] = Volume of distribution in athymic Nu/Nu Harlan mouse at 10 mg/kg, iv administered as single dose up to 24 hrs by LC-ESI-MS analysis; assay type: ADME, organism-based; settings: in vivo
[20] = tested on: A2780; experiment: Cytotoxicity against human A2780 cells assessed as reduction in cell viability; assay type: functional, cell-based
[21] = tested on: A2780; experiment: Antitumor activity against human A2780 cells xenografted in athymic nu/nu Harlan mouse assessed as reduction in tumor growth at 10 mg/kg, ip bid administered for 8 consecutive days; assay type: functional, organism-based
[22] = tested on: Liver; experiment: Drug level in human liver microsomes treated with N-(biphenyl-2-yl)-8-(4-(pyridin-3-yl)-1H-1,2,3-triazol-1-yl)octanamide after 60 mins by LC-ESI-MS analysis; assay type: ADME, microsome
[23] = tested on: Liver; experiment: Drug level in Wistar Han rat liver microsomes treated with N-(biphenyl-2-yl)-8-(4-(pyridin-3-yl)-1H-1,2,3-triazol-1-yl)octanamide after 60 mins by LC-ESI-MS analysis; assay type: ADME, microsome
[24] = tested on: Liver; experiment: Drug level in human liver microsomes treated with N-(7-(4-(Pyridin-3-yl)-1H-1,2,3-triazol-1-yl)heptyl)-[1,1'-biphenyl]-2-carboxamide after 60 mins in presence of NADPH-regenerating system by LC-UV analysis; assay type: ADME, microsome; procedure, shortened: as §2
[25] = tested on: Liver; experiment: Drug level in Wistar Han rat liver microsomes treated with N-(7-(4-(Pyridin-3-yl)-1H-1,2,3-triazol-1-yl)heptyl)-[1,1'-biphenyl]-2-carboxamide after 60 mins in presence of NADPH-regenerating system by LC-UV analysis; assay type: ADME, microsome; procedure, shortened: as §2
[26] = Homo sapiens, SH-SY5Y, 56 h, read-out: EC50

Nicotinamide phosphoribosyltransferase (Mus musculus, UniProt Q99KQ4), sequence (Q99KQ4 whole entry): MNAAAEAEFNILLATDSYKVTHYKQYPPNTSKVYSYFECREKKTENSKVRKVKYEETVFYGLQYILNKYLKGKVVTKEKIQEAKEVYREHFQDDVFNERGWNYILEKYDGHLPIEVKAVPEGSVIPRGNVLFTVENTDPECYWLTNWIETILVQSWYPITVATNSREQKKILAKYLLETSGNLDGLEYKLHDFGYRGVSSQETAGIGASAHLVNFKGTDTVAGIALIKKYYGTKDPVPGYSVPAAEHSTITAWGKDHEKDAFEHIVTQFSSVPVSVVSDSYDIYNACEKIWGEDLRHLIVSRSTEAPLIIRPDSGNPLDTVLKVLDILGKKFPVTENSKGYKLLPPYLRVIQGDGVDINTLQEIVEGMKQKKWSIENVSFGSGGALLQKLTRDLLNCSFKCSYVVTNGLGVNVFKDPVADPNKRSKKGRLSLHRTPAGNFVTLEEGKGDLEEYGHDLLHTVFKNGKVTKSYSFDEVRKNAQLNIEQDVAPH
Nicotinamide phosphoribosyltransferase (Homo sapiens, UniProt P43490), sequence (P43490 whole entry): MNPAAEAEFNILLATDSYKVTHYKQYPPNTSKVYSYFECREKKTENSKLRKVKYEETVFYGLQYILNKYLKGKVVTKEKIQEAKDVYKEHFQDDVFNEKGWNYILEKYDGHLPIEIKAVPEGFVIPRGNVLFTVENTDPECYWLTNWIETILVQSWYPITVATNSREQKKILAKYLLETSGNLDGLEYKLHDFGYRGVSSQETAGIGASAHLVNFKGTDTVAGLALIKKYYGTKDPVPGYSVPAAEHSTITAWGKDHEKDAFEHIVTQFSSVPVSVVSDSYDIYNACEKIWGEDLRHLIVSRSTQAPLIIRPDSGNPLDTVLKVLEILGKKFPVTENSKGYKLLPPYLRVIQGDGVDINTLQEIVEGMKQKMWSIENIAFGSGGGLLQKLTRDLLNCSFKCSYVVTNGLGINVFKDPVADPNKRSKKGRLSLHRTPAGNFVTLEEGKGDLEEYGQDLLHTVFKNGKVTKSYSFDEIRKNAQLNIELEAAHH

## O=S(=O)(NCCCCCCn1cc(-c2cccnc2)nn1)c1ccccc1Br
[1]; [26]
  EC50: 175 nM

## c1ccc(-c2ccccc2-c2cn(CCCCCCCc3cn(-c4cccnc4)nn3)nn2)cc1
[1]; [26]
  EC50: 84.2 nM

## O=S(=O)(NCCCCCCn1cc(-c2cccnc2)nn1)c1ccccc1-c1ccccc1
[1]; [26]
  EC50: 100 nM

## [O-][n+]1cccc(-c2cn(CCCCCCOc3ccccc3-c3ccccc3)nn2)c1
[2]
  IC50: Not Active
[1]; sh-sy5y
  EC50: Not Active
[3]
  Drug metabolism: Metabolite_Detected
[4]
  Drug metabolism: Metabolite_Detected
[5]
  Drug metabolism: Metabolite_Detected
[6]
  Drug metabolism: Metabolite_Detected

## O=C(NCCCCCCn1cc(-c2cccnc2)nn1)c1ccccc1-c1ccccc1
[1]; [26]
  EC50: 22.2 nM

## c1ccc(-c2ccccc2-c2cn(CCCCCCCn3cc(-c4cccnc4)nn3)nn2)cc1
[2]; read-out: IC50
  IC50: 8.1 nM
[1]; [26]
  EC50: 9.1 nM
[7]
  IC50: 7.8 nM
[8]
  Stability: Stable
[9]
  Stability: Stable
[10]
  remaining at 1 h: 47%
[11]
  remaining at 1 h: 87%
[12]
  Stability: Stable
[13]
  Stability: Stable
[14]
  Drug metabolism: Metabolite_Detected
[15]
  Drug metabolism: Metabolite_Detected
[16]
  half-life: 1.48 h
[17]
  AUC at 24 h: 2250 ng·h/mL
[18]
  clearance: 74 mL/min/kg
[19]
  Vd: 9.4 L/kg
[20]
  IC50: 5.8 nM
[21]
  inhibition: inactive

## O=C(CCCCCCCc1cnc(-c2cccnc2)s1)Nc1ccccc1-c1ccccc1
[1]; [26]
  EC50: 5250 nM

## c1ccc(-c2ccccc2CNCCCCCCn2cc(-c3cccnc3)nn2)cc1
[1]; [26]
  EC50: 202 nM

## O=C(CCCCCCCc1cc(-c2cccnc2)[nH]n1)Nc1ccccc1-c1ccccc1
[1]; [26]
  EC50: 384 nM

## O=C(NCCCCCCn1cc(-c2cccnc2)nn1)Nc1ccccc1-c1ccccc1
[1]; [26]
  EC50: 43 nM

## O=S(=O)(NCCCCCCCCn1cc(-c2cccnc2)nn1)c1ccccc1-c1ccccc1
[2]; read-out: IC50
  IC50: 47 nM
[1]; [26]
  EC50: 12.6 nM

## Nc1ccccc1-c1ccccc1
[22]
  Drug metabolism: Metabolite_Detected
[23]
  Drug metabolism: Metabolite_Detected

## O=C(CCCCCCCc1nnc(-c2cccnc2)[nH]1)Nc1ccccc1-c1ccccc1
[2]; read-out: IC50
  IC50: 269 nM
[1]; [26]
  EC50: 82.9 nM

## c1ccc(-c2ccccc2OCc2ccc(CCn3cc(-c4cccnc4)nn3)cc2)cc1
[1]; [26]
  EC50: 160 nM

## c1ccc(-c2ccccc2OCCCCCCCn2cc(-c3cccnc3)nn2)cc1
[2]; read-out: IC50
  IC50: 31.3 nM
[1]; [26]
  EC50: 15 nM

## O=C(O)CCCCCCn1cc(-c2cccnc2)nn1
[24]
  Drug metabolism: Metabolite_Detected
[25]
  Drug metabolism: Metabolite_Detected

## c1ccc(-c2ccccc2-n2cc(CCCCCCCc3cn(-c4cccnc4)nn3)nn2)cc1
[1]; [26]
  EC50: > 500 nM

## O=C(CCCCCCCc1nnc(-c2cccnc2)o1)Nc1ccccc1-c1ccccc1
[1]; [26]
  EC50: 370 nM

## O=C(CCCCCCCc1cc(-c2cccnc2)on1)Nc1ccccc1-c1ccccc1
[2]; read-out: IC50
  IC50: 49.9 nM
[1]; [26]
  EC50: 59.8 nM

## O=C(NCCCCCCCn1cc(-c2cccnc2)nn1)Nc1ccccc1-c1ccccc1
[2]; read-out: IC50
  IC50: 32.4 nM
[1]; [26]
  EC50: 7 nM
